Assay results from different studies.
Protocols differ between the studies behind these lines.
Target: Mitogen-activated protein kinase 8 (MAPK8, Homo sapiens, UniProt P45983)

NS(=O)(=O)c1cc(NC(=O)Cc2ccccc2)ccc1Oc1cccc(Cl)c1 — remaining binding (cell-free assay, competition with immobilised ligand; 1 µM): 69%
COc1cnc(Nc2cccc(S(N)(=O)=O)c2)nc1N1CCN(c2ccccc2)CC1 — remaining binding (binding, competition with immobilised ligand; 1 µM): 87%
O=C(c1ccc(Nc2ncc(Cl)c(-c3cc4ccccc4s3)n2)cc1)N1CCC(N2CCCC2)CC1 — remaining binding (binding, competition with immobilised ligand; 1 µM): 3%
O=C(Nc1c[nH]nc1C(=O)NC1CCNCC1)c1cc(F)cc(F)c1 — remaining binding (binding, competition with immobilised ligand; 1 µM): 65%
CS(=O)(=O)N1CCCC(NC(=O)[C@H](CCC2CCCCC2)NC(=O)c2ccc(CNc3ncnc4c3nnn4-c3ccccc3)cc2)C1 (stereo partly drawn) — remaining binding (cell-free assay, competition with immobilised ligand; 0.1 µM): 85%
F[C@@H]1CCN(c2nccc(-c3cnn4ncccc34)n2)C1 — remaining binding (binding; 1 µM): 89%
Cc1c[nH]c2nccc(Oc3c(F)cc(Nc4cc(Cl)nc(N)n4)cc3F)c12 — remaining binding (cell-free assay, competition with immobilised ligand; 0.1 µM): 80%
CNC(=O)[C@@H]1CC[C@@H](n2c(-c3ccc4cnccc4c3)nc3ccc(C(=O)NCc4cccc(C(N)=O)c4)cc32)C1 — remaining binding (binding, competition with immobilised ligand; 1 µM): 82%
CN(CCCC(F)(F)F)c1nccc(-c2cnn3ncccc23)n1 — remaining binding (binding, competition with immobilised ligand; 1 µM): 100%
CC(C)(C)c1ccc(-c2nc(CBr)nn2-c2cccc(O)c2)cc1 — remaining binding (cell-free assay, competition with immobilised ligand; 10 µM): 73%
O=C(c1ccc(Nc2ncc(Cl)c(-c3ccc(Cl)s3)n2)cc1)N1CCC(N2CCCC2)CC1 — remaining binding (binding, competition with immobilised ligand; 1 µM): 0.3%
CN(C)c1nccc(-c2cnc3ncccn23)n1 — remaining binding (binding, competition with immobilised ligand; 1 µM): 59%
CCC(=O)N[C@@H]1CC[C@H](C(=O)N(C)c2ccc(-c3nc4ccccc4o3)cc2)C1 — remaining binding (cell-free assay, competition with immobilised ligand; 1 µM): 53%
C[C@H]1CCN(c2nccc(-c3cnn4ncccc34)n2)C1 — remaining binding (binding, competition with immobilised ligand; 1 µM): 34%
C[C@@H]1CN(c2ccc3ncc(-c4ccc5[nH]nc(C6CC6)c5c4)n3n2)C[C@H](C)O1 — remaining binding (binding, competition with immobilised ligand; 50 nM): 80%
COCCOc1nc(-c2ccc(Cl)nc2)nc2c1CN(C(=O)c1ncn3ccccc13)CC2 — remaining binding (cell-free assay, competition with immobilised ligand; 0.1 µM): 100%
CCN1CCN(Cc2ccc(C(=O)Nc3ccc(C)c(Oc4ccc5c(c4)CC(=O)N5)c3)cc2C(F)(F)F)CC1 — remaining binding (binding, competition with immobilised ligand; 1 µM): 82%
C[C@H](c1ccnc(Nc2nc3ccc(-c4cc(N(C)C)ncn4)cc3[nH]2)c1)N1CCN(C(=O)CC(F)(F)F)CC1 — remaining binding (cell-free assay, competition with immobilised ligand; 0.1 µM): 98%
COc1ccnn2ncc(-c3ccnc(N(C)C)n3)c12 — remaining binding (binding; 1 µM): 75%
O=C(NCCCN1CCOCC1)c1ccc(Nc2nccc(-c3cc4ccccc4s3)n2)cc1 — remaining binding (binding, competition with immobilised ligand; 1 µM): 9.8%
N[C@H]1CCN(c2nccc(-c3cnn4ncccc34)n2)C1 — remaining binding (binding, competition with immobilised ligand; 1 µM): 85%
COc1ncc2cc3ccccc3nc2c1C#N — remaining binding (cell-free assay, competition with immobilised ligand; 5 µM): 100%
Nc1c(C(=O)NCc2ccc(C(=O)NCCCC3CCCCC3)cc2)cnn1-c1ccccc1 — remaining binding (cell-free assay, competition with immobilised ligand; 0.1 µM): 100%
CC1CCCN1c1nccc(-c2cnn3ncccc23)n1 (stereo not drawn) — remaining binding (binding, competition with immobilised ligand; 1 µM): 94%
